Published values of several laboratories.
Each line is one published result; the experiments were not run side by side.
Read-out: microbial growth

O=C(O)c1cn(C2CC2)c2cc(N3CCNCC3)c(F)cc2c1=O — MIC (Proteus vulgaris; DSM2140): ≤ 0.03 µg/mL
CCCCCCCCCCCCCCSC[C@@H]1O[C@@H](O[C@@H]2[C@@H](O)[C@H](O[C@@H]3O[C@@H](CN)[C@H](O)[C@@H](O)[C@@H]3N)[C@@H](N)C[C@H]2N)[C@@H](O)[C@H](N)[C@H]1O — MIC (Listeria monocytogenes; ATCC19115): 0.5 to 1 µg/mL
CC(C)Oc1c(NC(=O)c2ccc(NC(=O)[C@H](CC(N)=O)NC(=O)c3ccc(NC(=O)c4ccc(C#N)cc4)cc3)cc2)ccc(C(=O)Nc2ccc(C(=O)O)cc2)c1O — MIC (Proteus vulgaris; DSM2140): 0.25 µg/mL
O=C(Nc1ccc2c(c1)OC(F)(F)O2)Nc1ccc(Cl)c(C(F)(F)F)c1 — MIC (Listeria monocytogenes): 0.3 µM
O=C(CCCCCC[P+](c1ccccc1)(c1ccccc1)c1ccccc1)Nc1cc(O)c(O)c(O)c1.[Br-] — MIC (Cryptococcus neoformans; broth dilution; ATCC208821; 24 h): 32 µg/mL
CCCCCCC/C=C/C(=O)N1C(=O)/C(=C(/C)O)C(=O)C1CCCCN (stereo not shown) — MIC (Proteus vulgaris; ATCC33420): > 200 µg/mL
CC(C)Oc1c(NC(=O)c2ccc(NC(=O)c3ccc(NC(=O)[C@H](CC(N)=O)NC(=O)c4ccc(NC(=O)c5ccc(C#N)cn5)cc4)cc3)c(OC(C)C)c2O)ccc(C(=O)O)c1O — MIC (Proteus vulgaris; DSM2140): 1 µg/mL
O=C(Cc1ccc(O)c(O)c1)NCCCCCCCC[P+](c1ccccc1)(c1ccccc1)c1ccccc1.[Br-] — MIC (Cryptococcus neoformans; broth dilution; ATCC208821; 24 h): > 32 µg/mL
C/C(=C\c1ccc(C#N)cc1)C(=O)Nc1ccc(C(=O)N[C@@H](CC(N)=O)C(=O)Nc2ccc(C(=O)Nc3ccc(C(=O)Nc4ccc(C(=O)O)cc4)c(O)c3OC(C)C)cc2)cc1 — MIC (Proteus vulgaris; DSM2140): ≤ 0.03 µg/mL
CCCCCCC/C=C/C(=O)N1C(=O)/C(=C(/C)O)C(=O)C1Cc1ccc(OC(C)(C)C)cc1 (stereo not shown) — MIC (Proteus vulgaris; ATCC33420): > 200 µg/mL
CO[C@@H](C(N)=O)[C@H](NC(=O)c1ccc(NC(=O)c2ccc(C#N)cc2)cc1)C(=O)Nc1ccc(C(=O)Nc2ccc(C(=O)Nc3ccc(C(=O)O)cc3)c(O)c2OC(C)C)cc1 — MIC (Proteus vulgaris; DSM2140): 0.125 µg/mL
C/C(O)=C1\C(=O)C(CC(C)C)N(C(=O)CCCCCc2ccccc2)C1=O (stereo not shown) — MIC (Proteus vulgaris; ATCC33420): > 200 µg/mL
O=C(CCc1ccc(O)c(O)c1)NCCCCCCCC[P+](c1ccccc1)(c1ccccc1)c1ccccc1.[Br-] — MIC (Cryptococcus neoformans; broth dilution; ATCC208821; 24 h): > 32 µg/mL
CN1CCN(CC(O)(Cn2cncn2)c2ccc(F)cc2F)CC1 (stereo not shown) — MIC (Nakaseomyces glabratus; broth dilution; ATCC2001; 48 h): 31.3 µg/mL
CCCCCCC/C=C/C(=O)N1C(=O)/C(=C(\O)c2ccc(OCOCCOC)cc2)C(=O)C1CC(C)C (stereo not shown) — MIC (Proteus vulgaris; ATCC33420): > 200 µg/mL
NC[C@H]1O[C@H](O[C@H]2[C@H](O)[C@@H](O[C@H]3O[C@H](CO)[C@@H](O)[C@H](N)[C@H]3O)[C@H](N)C[C@@H]2N)[C@H](O)[C@@H](O)[C@@H]1O — MIC (Listeria monocytogenes; ATCC19115): > 128 µg/mL
